UHRF1 MBD2 ctr: UHRF1 methylated DNA binding inhibitors, primary screen, counter-screen for MBD2 inhibitor project, biochemical, TR-FRET, human UHRF1, single concentration | E3 ubiquitin-protein ligase UHRF1 (Homo sapiens), Q96T88 | UHRF1 binding to methylated oligo | inhibition, % at 4.4 µM | actives 0.75% (n = 370,000); in the data active = inhibition above about 21%;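 also: UHRF1 SRA domain binding a hemimethylated CpG hairpin DNA probe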
Rin1 Abl inh: inhibitors of Rin1-Abl protein binding, primary screen, biochemical, TR-FRET; Tyrosine-protein kinase ABL1 (Homo sapiens) + Ras and Rab interactor 1 (Homo sapiens), …; inhibition, % at 7.35 µM; actives 0.4% (n = 360,000); in the data active = inhibition above about 5%, passing the limit was not always enough
TDP2 absorb: human TDP2 enzyme inhibitors, primary screen, biochemical, epi absorbance, recombinant enzyme; actives 0.34% (n = 370,000); T5PNP hydrolysis, p-nitrophenol absorbance 415 nm; inhibition, % at 12.8 µM; AID 720702, 2013; Tyrosyl-DNA phosphodiesterase 2 (Homo sapiens), O95551;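 active = inhibition above the mean of all tested compounds plus 3 SD, set per campaign, cut at about 25% in these data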
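Test system: human TDP2 enzyme; Input: 120 nM TDP2 per well; Buffer or medium: Mg2+-containing Tris-HCl buffer, pH 7.5; Reagent: 5 mM T5PNP; Dosing: 12.8 µM single point, 1% DMSO; Incubation: reaction 2 h, 37 °C; Detection: p-Nitrophenol epi absorbance; Read-out: % inhibition relative to enzyme-containing and enzyme-free wells; Replicates: single well per compound.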
LEDGF integ inh: blockers of LEDGF/p75-dependent integrase strand transfer – biochemical, TR-FRET, high throughput, primary screen. HIV-1 integrase (with human LEDGF/p75). TR-FRET IN-LEDGF/p75 DNA integration, Eu/Cy5. inhibition, % at 3.7 µM. actives 0.64% (n = 370,000). AID 743269, 2014;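 active = inhibition above the screen-wide mean plus 3 SD, cut at about 13% in these data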;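 also: signal is the Cy5 over europium emission ratio at 671 and 618 nm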
MBD2 DNA inh: inhibitors of MBD2 binding to methylated DNA, primary screen, biochemical, TR-FRET, DNA-binding domain, human; inhibition, % at 4.4 µM; Methyl-CpG-binding domain protein 2 (Homo sapiens), Q9UBB5; MBD2 binding to methylated oligonucleotide; AID 686964, 2013; actives 0.31% (n = 370,000); in the data active = inhibition above about 13%
Target sequence (Q9UBB5 whole entry, looked up, the tested form may be a part): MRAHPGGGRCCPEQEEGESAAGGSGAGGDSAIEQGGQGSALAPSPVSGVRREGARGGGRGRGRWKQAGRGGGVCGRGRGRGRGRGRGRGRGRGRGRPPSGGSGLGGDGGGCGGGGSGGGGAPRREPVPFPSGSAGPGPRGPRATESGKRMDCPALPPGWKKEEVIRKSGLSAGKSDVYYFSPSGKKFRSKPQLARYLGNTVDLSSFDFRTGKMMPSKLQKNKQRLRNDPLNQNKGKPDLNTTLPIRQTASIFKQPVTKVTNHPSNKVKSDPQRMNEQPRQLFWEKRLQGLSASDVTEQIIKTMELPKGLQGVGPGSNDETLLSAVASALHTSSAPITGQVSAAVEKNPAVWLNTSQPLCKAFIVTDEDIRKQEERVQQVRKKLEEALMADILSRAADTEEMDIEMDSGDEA
Rin1 Abl conf: Rin1-Abl binding inhibitor retest, confirmation, biochemical, TR-FRET. shares compounds with Rin1 Abl inh. actives 49% (n = 1,300). inhibition, % at 7.35 µM. purified proteins
GFP quench: GFP fluorescence inhibitors and quenchers, artefact control for Rin1-Abl interaction inhibitor project, biochemical; shares compounds with Rin1 Abl inh; inhibitors/quenchers counterscreen; inhibition, % at 6.75 µM; actives 8.5% (n = 1,300); AID 602125, 2011;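 also: ABL1-eGFP fusion protein alone without its partner RIN1-SBP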
GFP quench dose: GFP fluorescence inhibitors and quenchers, dose response, artefact control for Rin1-Abl interaction inhibitor project, biochemical; shares compounds with Rin1 Abl inh; GFP fluorescence interference/quenching counterscreen; IC50, µM; 230 tested, under 10 active; AID 602182, 2012; call rule not given here;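 also: ABL1-eGFP fusion protein alone without its RIN1 binding partner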
Hits are given with their value; i = inactive; nt = not tested or not shown. A selection: hits, their analogues and other compounds. The true share with any hit is near 1.9%. Rule as the data show it, unless noted: active = inhibition above about 6.5%; inactive = the rest.

SMILES | UHRF1 MBD2 ctr | Rin1 Abl inh | TDP2 absorb | LEDGF integ inh | MBD2 DNA inh | others
CN1CCN(CC(=O)Nc2ccc([N+](=O)[O-])cc2C(=O)c2ccccc2)CC1 | i | i | i | i | i
O=C1C2CC=CCC2C(=O)N1SC(Cl)(Cl)Cl (stereo not given) | i | nt | i | i | i
CC(C)(C)n1nnnc1C1CN=C(c2ccccc2)c2ccccc2N1 (stereo not given) | i | nt | i | i | i
CN1C(=O)NC(=O)/C(=C/c2ccc([N+](=O)[O-])o2)C1=O | 65 | nt | i | 37 | i
Cn1ncnc2c(=O)n(C)c(=O)nc1-2 | nt | 29 | nt | nt | nt | Rin1 Abl conf=48;GFP quench=i;GFP quench dose=i
COc1cccc(C(c2nnnn2-c2ccc3c(c2)OCCO3)N2CCC(n3c(=O)[nH]c4ccccc43)CC2)c1OC (stereo not given) | i | 20 | i | i | i | Rin1 Abl conf=19;GFP quench=i;GFP quench dose=i
Cc1cccc(N2C(=O)/C(=C/c3ccc(N4CCN(C)CC4)o3)C(=O)NC2=S)c1C | i | i | i | 14 | i
CN1C(=O)N(C)C(=O)C2(Sc3ccccc3C2=O)C1=O | i | i | 27 | 29 | i
CC[C@H](OC(C)=O)C(C[C@H](C)N(C)C)(c1ccccc1)c1ccccc1 | i | 6.8 | i | i | i | Rin1 Abl conf=8.4;GFP quench=i
O=C(C[N+]12CCC(CC1)C(CO)C2)c1ccc([N+](=O)[O-])cc1 (stereo not given) | 29 | i | i | i | i
COc1ccc(CN2C(=O)NC(=O)/C(=C/c3ccoc3)C2=O)cc1 | 21 | i | i | i | i
O=C(NC1CN2CCC1CC2)c1cc(-c2ccc(Cl)cc2)nc2ccccc12 (stereo not given) | i | nt | i | i | i
Clc1cccc(N2Cc3cc(N4CCOCC4)ccc3-n3nncc3C2)c1 | i | i | i | i | i
COc1ccc(-n2nnnc2C(c2cccc(OC)c2OC)N2CCC(n3c(=O)[nH]c4ccccc43)CC2)cc1 (stereo not given) | i | 19 | i | i | i | Rin1 Abl conf=16;GFP quench=i
CC1CCCN(C(=O)CN2C3CCC2CC(O)(c2ccc(F)cc2)C3)C1 (stereo not given) | i | i | i | i | i
CCN(CC)C(=O)c1ccc2c(c1)C1C=CCC1C(C(=O)O)N2 (stereo not given) | i | i | i | 39 | i
COc1ccc(-n2nnnc2C(C2CC2)N2CCC(n3c(=O)[nH]c4ccccc43)CC2)cc1 (stereo not given) | i | 20 | i | i | i | Rin1 Abl conf=24;GFP quench=i;GFP quench dose=i
O=C1NC(=O)N(c2ccccc2)C(=O)/C1=C\C=C\c1ccccc1 | i | i | i | i | i
CCC(C)NC(=O)c1c(N)n(Cc2ccc3c(c2)OCO3)c2nc3ccccc3nc12 (stereo not given) | i | 8.5 | i | i | i | Rin1 Abl conf=i;GFP quench=i
COC(=O)C1=C(c2cccc(OC)c2OC)C[C@@H]2CC[C@H]1N2C(=O)NCCCOC(C)C | i | i | i | i | i
C=C1C/C(=C/C)C(=O)O[C@@H]2CCN3CC=C(COC(=O)[C@]1(C)O)[C@H]23 | i | nt | i | i | i
CCOC(=O)CC[C@@H]1CC[C@]2(CCCN(Cc3ccccn3)C2)O1 | i | nt | i | i | i
O=C1NC(=O)N(Cc2ccco2)C(=O)/C1=C/c1cccn1CCOc1ccccc1Cl | 50 | i | i | 57 | i
O=C1c2ccccc2-c2cc3ccccc3cc21 | i | i | i | i | i
O=c1[nH]c2ccccc2n1C1CCN(C(c2nnnn2-c2ccc3c(c2)OCCO3)C2CC2)CC1 (stereo not given) | i | 17 | i | i | i | Rin1 Abl conf=20;GFP quench=i;GFP quench dose=i
SMILES | UHRF1 MBD2 ctr | Rin1 Abl inh | TDP2 absorb | LEDGF integ inh | MBD2 DNA inh | others
CC(C)(C)NC(=O)CN1C(=O)[C@@H](Cc2c[nH]c3ccccc23)N=C(c2ccccc2)c2ccccc21 | i | nt | i | i | i
COP(=O)(OC)C(NS(=O)(=O)c1ccccc1)C(Cl)(Cl)Cl (stereo not given) | i | 8.0 | i | i | i | Rin1 Abl conf=i;GFP quench=i
C=CCCC(NC(=O)OCc1ccccc1)P(=O)(Oc1ccccc1)Oc1ccccc1 (stereo not given) | i | nt | i | i | i
Clc1cccc(N2Cc3cc(-c4ccccc4)ccc3-n3nncc3C2)c1 | i | i | i | 67 | i
CC1=NN(c2ccccc2)C(=O)C1/C=C1\C(=O)NC(=O)N(c2cc(C)cc(C)c2)C1=O (stereo not given) | i | i | i | i | i
COc1ccc(CCn2c(O)c(C=NCCN3CCCCC3)c(=O)[nH]c2=O)cc1OC | i | i | i | i | i
O=C(NCCN1CCC2(CC1)C(=O)NCN2c1ccccc1)c1ccc(F)c(F)c1 | i | nt | i | i | i
O=C1NC(=O)N(Cc2ccccc2)C(=O)/C1=C\c1ccco1 | i | i | i | i | i
Nc1c(C(=O)NCCN2CCOCC2)c2nc3ccccc3nc2n1Cc1ccccc1 | i | i | i | i | i
c1ccc(Cn2nnnc2C2CN=C(c3ccccc3)c3ccccc3N2)cc1 (stereo not given) | i | nt | i | i | i
O=C1C=C(N2CC2)c2ccccc2C1=O | i | i | 52 | 39 | i
COc1ccc(CCn2c(O)c(/C=N/N3CCOCC3)c(=O)[nH]c2=O)cc1OC | 42 | i | i | i | i
Cc1ccc(OP(=O)(NCc2ccccc2)Oc2ccc(C)cc2)cc1 | 23 | i | i | i | i
Cc1cc(O)c2c(c1)C(=O)[C@@]13C(=C2O)C(=O)[C@H]2C(O)[C@@H]1[C@H]1C(O)[C@@H]3C(=O)C3=C(O)c4c(O)cc(C)cc4C(=O)[C@@]312 (stereo not given in full) | i | nt | i | i | i
COC1=CC23CCCN2CCc2cc4c(cc2C3C1O)OCO4 (stereo not given) | 43 | i | i | i | i
Cc1cc2c(C(C)C)c(O)c(O)c(C=O)c2c(O)c1-c1c(C)cc2c(C(C)C)c(O)c(O)c(C=O)c2c1O | i | 16 | i | 66 | i
COc1ccc(-c2nc3ccc(Br)cn3c2CC(=O)N2CCCC2)cc1OC | 23 | nt | i | i | i

Compound activity (PubChem)
